The values that follow come from ChEMBL document CHEMBL1782030, “Polyethylene glycol-based homologated ligands for nicotinic acetylcholine receptors” (Bioorg Med Chem, 2008).

A short description of the assay: Displacement of [3H]epibatidine from nAChR in rat cerebral cortex. Format: tissue-based. The method in brief:
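Rat cerebral cortex membranes used as receptor source; competition binding against the radioligand [3H]epibatidine. Ki values given as mean ± SEM of three experiments, each run in triplicate.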
A general note: Loss of bound radioactivity is the signal in a displacement assay; it reports binding, not function.
`COC(=O)N1CC[N+](C)(C)CC1`: the Ki (usually a measure of affinity in units of concentration, obtained from inhibition or displacement) amounted to 0.67 µM. Compound `COCCOCCOCCOC(=O)N1CC[N+](C)(C)CC1` yielded a Ki of 48 µM. In turn, `COCCOCCOC(=O)N1CC[N+](C)(C)CC1` came in with a Ki of 8.2 µM. Compound `COCCOCCOCCOCCOCC#Cc1cncc(OC[C@@H]2CCCN2C)c1` yielded a Ki of 0.03 µM. Take `COCCOCCOCCOCCOCCOC(=O)N1CC[N+](C)(C)CC1`: the affinity, expressed as Ki, was 38 µM. Compound `COCCOCCOCCOCCOCCOCCOCC#Cc1cncc(OC[C@@H]2CCCN2C)c1` came in with a Ki of 0.063 µM. On to `COCCOCCOC(=O)NCC[N+](C)(C)C`, for which the affinity, expressed as Ki, was 32 µM. `COCC#Cc1cncc(OC[C@@H]2CCCN2C)c1` returned a Ki of 0.0047 µM. Under `COC(=O)NCC[N+](C)(C)C` stands 14 µM; under `COCCOCCOCCOCCOC(=O)N1CC[N+](C)(C)CC1`, 26 µM. Under `COCCOCCOCCOC(=O)NCC[N+](C)(C)C` stands 70 µM; under `COCCOCCOCCOCC#Cc1cncc(OC[C@@H]2CCCN2C)c1`, 0.015 µM; under `COCCOCCOCC#Cc1cncc(OC[C@@H]2CCCN2C)c1`, 0.0075 µM. In the case of `COCCOCCOCCOCCOC(=O)NCC[N+](C)(C)C`, the Ki was found to be 150 µM. As to `CC(=O)N1CC[N+](C)(C)CC1` [ACETYLDIMETHYLPIPERAZINIUM IODIDE], the affinity corresponds to a Ki of 3.6 µM. In the case of `COCCOCCOCCOCCOCCOCCOC(=O)N1CC[N+](C)(C)CC1`, the affinity, expressed as Ki, was 19 µM. `COCCOCCOCCOCCOCCOCCOC(=O)NCC[N+](C)(C)C` showed a Ki of 30 µM. For the compound `COCCOCC#Cc1cncc(OC[C@@H]2CCCN2C)c1`, the affinity corresponds to a Ki of 0.015 µM.

Take `COCCOC(=O)NCC[N+](C)(C)C`: the affinity, expressed as Ki, was 54 µM. In the case of `CN1CCC[C@H]1COc1cncc(C#CCO)c1`, the Ki came to 0.0031 µM. As for `COCCOC(=O)N1CC[N+](C)(C)CC1`, affinity was put at a Ki of 3 µM. On to `COCCOCCOCCOCCOCCOC(=O)NCC[N+](C)(C)C`, for which the Ki is 190 µM. In the case of `COCCOCCOCCOCCOCCOCC#Cc1cncc(OC[C@@H]2CCCN2C)c1` it was 0.04 µM.
